Rows were chosen to be rich in hits. Some 7.1% of all compounds tested hit in one or more screens of this group.
H69AR inhibit – growth inhibitors of human H69AR lung tumor cells. H69AR lung tumor viability, ATP luminescence, 72 h; active compounds read low. viability, % at 10 µM. 6% of 85,000 active. AID 598;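 active = viability at or below 40%; inactive = viability above 40%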;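 note: multidrug resistant small cell line overexpressing MRP-1 efflux transporter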
PTEN del growth – suppresses growth of cells with PTEN deletion; HCT116 PTEN-null viability, CellTiter-Glo, 60 h; active compounds read low; viability, % at 10 µM; 1.2% of 140,000 active; AID 827;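 active = viability at or below a set limit, 4 SD under the median of all tested compounds, cut at about 3.7% in these data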;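 note: PTEN knockout HCT116 line with beta catenin targeted HCT116 as companion control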
Fibroblast inh – blocks proliferation of human lung fibroblasts; LL 47 human lung fibroblast viability, ATP luminescence; active compounds read low; viability, % at 10 µM; 1.1% of 85,000 active; AID 719;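 active = viability at or below 50% in the single dose screen; inactive = viability above 50%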;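 note: compound exposure lasted 72 h before the ATP readout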
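Benchmarks: Cell-only wells, no compound | Test system: LL 47 human lung fibroblasts, passage 12 or lower | Input: 1,150 cells/well | Measured by: CellTiter-Glo luminescence measuring cellular ATP | Medium: IMEM, 15% FBS supplement | Schedule: Overnight attachment after seeding, then 72 h compound exposure at 37 °C | Doses: Compound addition at 0.1% DMSO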
bCat KO growth – beta-catenin-lacking colon tumor cell growth suppression. viability, % at 10 µM. HCT116 beta-catenin knockout viability, CellTiter-Glo, 60 h; active compounds read low. 1.5% of 140,000 active;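 active = viability at or under a set limit, the compound median less 4 SD, cut at about 6% in these data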
HUVEC inhibit – human endothelial cell proliferation inhibition; HUVEC proliferation, CellTiter-Glo luminescence, 72 h; active compounds read low; viability, % at 10 µM (by protocol); 1.1% of 86,000 active; AID 648;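 active = viability at or below 30%; inactive = viability above 30%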
Cav32 inh – human Cav3.2 channel inhibition, primary screen | O95180 | Cav3.2-expressing cells, Fluo-4 calcium fluorescence FDSS; active compounds read low | B-score at 10 µM | 4% of 100,000 active | AID 449739;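 active = single-dose well whose peak fluorescence ratio is a statistical outlier from its plate by either plate-standardised score or position-corrected B-score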
Hits are given with their value.

How did Cc1cccc2cc(CN(Cc3ccc(F)cc3)C(=O)N(C)C)c3nnnn3c12 do in these assays?
H69AR inhibit: inactive; PTEN del growth: inactive; Fibroblast inh: inactive; bCat KO growth: inactive; HUVEC inhibit: inactive; Cav32 inh: -6.07

What do the screens show for `O=C(CC(O)(c1ccccc1)C(F)(F)C(F)F)c1cccs1` (centres undefined)?
H69AR inhibit: inactive; PTEN del growth: inactive; Fibroblast inh: inactive; bCat KO growth: inactive; HUVEC inhibit: inactive; Cav32 inh: inactive

How did COC(=O)C1=C(COc2ccc(C=O)cc2OC)NC(=O)NC1c1cc(C)ccc1C (centres undefined) do in these assays?
PTEN del growth: inactive; bCat KO growth: inactive

What do the screens show for `Cc1ccc(C)c(N2CCN(C(=O)CCCOc3cc(=O)n(C)c4ccccc34)CC2)c1`?
H69AR inhibit: 2.8; PTEN del growth: inactive; Fibroblast inh: inactive; bCat KO growth: inactive; HUVEC inhibit: inactive; Cav32 inh: inactive

How did COc1cccc(CNC(=O)CSCc2cnn(-c3ccccc3)c2-n2cccc2)c1OC do in these assays?
H69AR inhibit: inactive; PTEN del growth: inactive; Fibroblast inh: inactive; bCat KO growth: inactive; HUVEC inhibit: inactive; Cav32 inh: -5.98

Results for Cc1cc(C)c(OCC(=O)Nc2ccc(NC(=O)c3ccco3)cc2)c([N+](=O)[O-])c1 ?
PTEN del growth: inactive; bCat KO growth: inactive

How did Cc1ccc(C)c(NC(=S)NC(NC(=O)Cc2cccc3ccccc23)C(Cl)(Cl)Cl)c1 (centres undefined) do in these assays?
H69AR inhibit: 2.3; PTEN del growth: 2.6; Fibroblast inh: 4.4; bCat KO growth: inactive; HUVEC inhibit: 4.3; Cav32 inh: inactive

How did Cc1ccc(C)c(N2CCN(C(=O)COc3cc(=O)n(C)c4ccccc34)CC2)c1 do in these assays?
H69AR inhibit: inactive; PTEN del growth: inactive; Fibroblast inh: inactive; bCat KO growth: inactive; HUVEC inhibit: inactive

How did Cc1cc(=O)[nH]c(SCC(=O)Nc2ccccc2C#N)c1C#N do in these assays?
PTEN del growth: inactive; bCat KO growth: inactive; Cav32 inh: inactive

Results for CCNC(=S)N(CCc1c(C)[nH]c2ccccc12)Cc1cc(OC)c(OC)c(OC)c1 ?
PTEN del growth: inactive; bCat KO growth: inactive

Results for CC(NC(=O)Nc1cccnc1)(C(F)(F)F)C(F)(F)F ?
H69AR inhibit: inactive; PTEN del growth: inactive; Fibroblast inh: inactive; bCat KO growth: inactive; HUVEC inhibit: inactive; Cav32 inh: inactive

How did COc1ccccc1C(c1nnnn1CCc1ccccc1)N1CCN(c2ccccc2)CC1 (centres undefined) do in these assays?
H69AR inhibit: inactive; PTEN del growth: inactive; Fibroblast inh: inactive; bCat KO growth: inactive; HUVEC inhibit: inactive; Cav32 inh: -5.88

Results for COc1ccccc1NC(=O)Cn1nc(-c2ccc(Cl)cc2)c2ccccc2c1=O ?
H69AR inhibit: 35.2; PTEN del growth: inactive; Fibroblast inh: inactive; bCat KO growth: inactive; HUVEC inhibit: inactive; Cav32 inh: -4.67

How did CCCOC(=O)c1ccc(NC(=O)/C=C/c2cccs2)cc1 do in these assays?
PTEN del growth: inactive; bCat KO growth: inactive

How did Cc1nc(N2CCN(C)CC2)c2c(C)c(C(=O)Nc3ccc(C)c(F)c3)sc2n1 do in these assays?
H69AR inhibit: inactive; PTEN del growth: inactive; Fibroblast inh: 43.5; bCat KO growth: inactive; HUVEC inhibit: 3.7; Cav32 inh: inactive

How did COc1cc2c(=O)n(Cc3ccccc3)c(=O)n(CC(=O)NCCc3ccccc3)c2cc1OC do in these assays?
H69AR inhibit: 33; PTEN del growth: inactive; Fibroblast inh: inactive; bCat KO growth: inactive; HUVEC inhibit: inactive; Cav32 inh: inactive

What do the screens show for `CC(NC(=O)Nc1cccc([N+](=O)[O-])c1)(C(F)(F)F)C(F)(F)F`?
PTEN del growth: inactive; bCat KO growth: inactive; Cav32 inh: -4.85

What do the screens show for `CCOc1ccc(OC(=O)NC(c2ccccc2)C(Cl)(Cl)Cl)cc1` (centres undefined)?
PTEN del growth: inactive; bCat KO growth: inactive; Cav32 inh: -3.5

What do the screens show for `OC[C@H]1O[C@@H](n2cnc3c(NC4CCCC4)ncnc32)[C@H](O)[C@@H]1O`?
H69AR inhibit: inactive; PTEN del growth: inactive; Fibroblast inh: inactive; bCat KO growth: inactive; HUVEC inhibit: inactive; Cav32 inh: inactive

What do the screens show for `CCOC(=O)/C=C/C(=O)Nc1cccc([N+](=O)[O-])c1`?
PTEN del growth: inactive; bCat KO growth: inactive

Results for CCOC(=O)N1CCc2c(sc(NC(=O)c3ccc(S(=O)(=O)N4CCCC4)cc3)c2C#N)C1 ?
H69AR inhibit: 13; PTEN del growth: inactive; Fibroblast inh: 38; bCat KO growth: inactive; HUVEC inhibit: inactive

What do the screens show for `Cc1[nH]n(-c2ccccc2)c(=O)c1/C=N/NC(=O)COc1ccccc1[N+](=O)[O-]`?
PTEN del growth: inactive; bCat KO growth: inactive

How did CN(C)c1ccc(/C=N/N2C(=S)SC(C)(C)C2N(O)C(=O)Nc2ccc([N+](=O)[O-])cc2)cc1 (centres undefined) do in these assays?
H69AR inhibit: inactive; PTEN del growth: inactive; Fibroblast inh: inactive; bCat KO growth: inactive; HUVEC inhibit: inactive; Cav32 inh: inactive

Assay outcomes (PubChem BioAssay)
